Measurements taken from ChEMBL document CHEMBL1144240, “Binding is not enough: flexibility is needed for photocrosslinking of Lck kinase by benzophenone photoligands” (Bioorg Med Chem, 2008).
Active and inactive are the calls of the source. The calls are words filed in the database; no cut-off is given here.

Legend:
[1] = biological target: T1, Tyrosine-protein kinase Lck (Homo sapiens, UniProt P06239); test: Binding affinity to Lck assessed as photolabeling efficiency by Western blot analysis
Method in brief: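 Lck was photocrosslinked with each ligand at 0, 3, 9, 18, 36, 90 and 180 µM. Labeled-band intensities were plotted against probe concentration. EC50 (ligand concentration giving 50% of maximal labeling) and its 95% CI were obtained by sigmoidal dose-response fitting of triplicate trials (n = 3).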
Target sequence in this assay (P06239 whole entry): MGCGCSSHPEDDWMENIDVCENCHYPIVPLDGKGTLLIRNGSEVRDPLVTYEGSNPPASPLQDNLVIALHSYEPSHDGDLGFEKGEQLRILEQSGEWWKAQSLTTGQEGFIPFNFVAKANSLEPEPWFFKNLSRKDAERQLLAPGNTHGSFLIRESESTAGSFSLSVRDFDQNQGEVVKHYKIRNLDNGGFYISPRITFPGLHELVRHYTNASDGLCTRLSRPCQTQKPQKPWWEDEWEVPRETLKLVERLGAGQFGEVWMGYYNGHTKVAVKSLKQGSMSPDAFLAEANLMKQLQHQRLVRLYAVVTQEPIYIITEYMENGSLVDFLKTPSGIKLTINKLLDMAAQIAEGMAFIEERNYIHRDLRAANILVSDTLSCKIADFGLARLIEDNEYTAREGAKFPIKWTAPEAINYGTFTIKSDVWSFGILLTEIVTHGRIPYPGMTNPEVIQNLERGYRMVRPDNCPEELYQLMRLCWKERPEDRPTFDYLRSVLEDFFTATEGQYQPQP

[2] = biological target: T1, Tyrosine-protein kinase Lck; test: Binding affinity to Lck assessed as photolabeling efficiency in presence of ATP-competitive Lck inhibitor by Western blot
Target sequence in this assay (P06239 2-509 limits assumed): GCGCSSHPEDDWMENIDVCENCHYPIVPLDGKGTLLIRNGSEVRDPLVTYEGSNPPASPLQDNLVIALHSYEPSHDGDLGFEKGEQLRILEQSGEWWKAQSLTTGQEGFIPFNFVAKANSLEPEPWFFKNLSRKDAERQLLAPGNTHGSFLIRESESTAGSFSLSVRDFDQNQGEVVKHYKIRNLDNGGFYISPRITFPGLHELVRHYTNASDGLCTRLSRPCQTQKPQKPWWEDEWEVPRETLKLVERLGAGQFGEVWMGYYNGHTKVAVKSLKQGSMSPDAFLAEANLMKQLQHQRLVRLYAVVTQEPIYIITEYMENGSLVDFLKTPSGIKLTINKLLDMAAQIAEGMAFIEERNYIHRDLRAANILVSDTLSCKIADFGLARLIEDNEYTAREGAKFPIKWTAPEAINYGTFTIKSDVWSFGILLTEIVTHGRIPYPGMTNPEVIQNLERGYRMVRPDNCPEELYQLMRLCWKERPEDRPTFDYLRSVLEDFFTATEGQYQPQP

[3] = biological target: T1, Tyrosine-protein kinase Lck; test: Inhibition of Lck by luciferase based assay
Method in brief: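 Lck (prediluted to 46 ng/µl) was mixed with Src substrate peptide (0.25 mM stock) in 50 mM HEPES pH 7.3, 2.5 mM DTT, 0.01% Triton X-100 and 10 mM MgCl2, plus ligand at various concentrations. Reaction was started with 100 µM ATP stock and run 1 h at room temperature. Residual ATP was read by Kinase-Glo Plus luminescence after 10 min. IC50 with 95% CI from sigmoidal fit, n = 2 or 3.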

[4] = Chemical stability after 30 mins of UV irradiation by RP-HPLC; assay type: physicochemical; conditions: read-out: Stability
Method in brief: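 Free ligands in buffer solution were irradiated under a UV-A lamp (λmax 350 nm). Aliquots were taken at 0, 10 and 30 min, and intact ligand was quantified by HPLC with UV detection at 280 nm.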

With `Nc1ncnc2c1ncn2CC(=O)N(CCNC(=O)CCCNC(=O)[C@H](Cc1ccc(C(=O)c2ccccc2)cc1)NC(=O)CCCNC(=O)CCCC[C@@H]1SC[C@@H]2NC(=O)N[C@@H]21)CC(=O)NCC(=O)O` the EC50 [1] was 4.4 µM, the Activity [2] was “inactive” and the Activity [3] was “inactive”. For the same molecule, the remaining at 0.5 h [4] was 70%.

`Nc1ncnc2c1ncn2CC(=O)N(CCNC(=O)[C@H]1CCCN1C(=O)[C@H](Cc1ccc(C(=O)c2ccccc2)cc1)NC(=O)CCCNC(=O)CCCC[C@@H]1SC[C@@H]2NC(=O)N[C@@H]21)CC(=O)NCC(=O)O` gave an EC50 [1] greater than 150 µM, an IC50 [3] of 50 µM and a remaining at 0.5 h [4] of 70%.

With `Nc1ncnc2c1ncn2CC(=O)N(CCNC(=O)[C@@H](CO)NC(=O)[C@H](Cc1ccc(C(=O)c2ccccc2)cc1)NC(=O)CCCNC(=O)CCCC[C@@H]1SC[C@@H]2NC(=O)N[C@@H]21)CC(=O)NCC(=O)O` the EC50 [1] was 23.3 µM, the Activity [2] was “inactive” and the IC50 [3] was 50 µM. It also gave a remaining at 0.5 h [4] of 70%.

For `Nc1ncnc2c1ncn2CC(=O)N(CCNC(=O)[C@@H](CCC(=O)O)NC(=O)[C@H](Cc1ccc(C(=O)c2ccccc2)cc1)NC(=O)CCCNC(=O)CCCC[C@@H]1SC[C@@H]2NC(=O)N[C@@H]21)CC(=O)NCC(=O)O`, the EC50 [1] was 18.4 µM, the Activity [2] was “inactive” and the Activity [3] was “inactive”. For the same molecule, the remaining at 0.5 h [4] was 70%.

For `Nc1ncnc2c1ncn2CC(=O)N(CCNC(=O)[C@H]1CCCCN1C(=O)[C@H](Cc1ccc(C(=O)c2ccccc2)cc1)NC(=O)CCCNC(=O)CCCC[C@@H]1SC[C@@H]2NC(=O)N[C@@H]21)CC(=O)NCC(=O)O`, the EC50 [1] was greater than 150 µM, the Activity [3] was “inactive” and the remaining at 0.5 h [4] was 70%.

With `Nc1ncnc2c1ncn2CC(=O)N(CCNC(=O)CNC(=O)[C@H](Cc1ccc(C(=O)c2ccccc2)cc1)NC(=O)CCCNC(=O)CCCC[C@@H]1SC[C@@H]2NC(=O)N[C@@H]21)CC(=O)NCC(=O)O` the EC50 [1] was 14.4 µM, the Activity [2] was “inactive” and the Activity [3] was “inactive”. It also gave a remaining at 0.5 h [4] of 70%.
